Legend:
[1] = Plasma and urine pharmacokinetics, Cycle 1; assay type: in vivo, Japanese patients
How it was run: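 Oral 30 or 40 mg BIW. In Cycle 1, plasma was sampled on Days 1 and 25 from pre-dose to 72 h post-dose. Urine was collected in three 24-h intervals after the Day 1 and Day 25 doses. Parent drug and metabolites were measured by LC/MS–MS. The PK population received ≥1 Cycle 1 dose and had ≥1 measured post-dose concentration.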

HDAC10 = conditions: cited from earlier work
[2] = pre-clinical study, no reference given; cited from earlier work
HDAC3 = conditions: cited from earlier work
[3] = tested on: relapsed or refractory non-Hodgkin's lymphoma; experiment: Anti-tumor activity; assay type: in vivo, Japanese patients
[4] = Cardiovascular assessments; assay type: in vivo, Japanese patients
[5] = 40 mg BIW cohort, seven patients
[6] = NHL other than ATL, 30 mg BIW, 5 patients
[7] = NHL other than ATL, 40 mg BIW, 3 patients

Structure (SMILES): Nc1cc(F)ccc1NC(=O)c1ccc(CNC(=O)/C=C/c2cccnc2)cc1 [HBI-8000, tucidinostat]
- Administered dose excreted unchanged in urine over the dosing interval, average ([1]; 30 mg cohort): 25.3%
- Administered dose excreted unchanged in urine over the dosing interval, average ([1]; 40 mg cohort): 21.9%
- half-life ([1]; human, plasma, oral, 40 mg, Mean t1/2, 30 and 40 mg, Days 1 and 25): 17.1 to 21.6 h
- AUC(0-inf) ([1]; human, plasma, po, 30 mg): 4000 ng·h/mL
- AUC(0-inf) ([1]; human, plasma, po, 40 mg): 7160 ng·h/mL
- Tmax ([1]; human, plasma, po, 40 mg, Median tmax, single and repeat oral administration, 30 and 40 mg): 2.42 to 5 h
- Inhibition of HDAC activity (HDAC10): selectively inhibits
- Effect on cardiovascular system including changes in QTc prolongation [2]: did not induce any effect
- Inhibition of HDAC activity (HDAC3): selectively inhibits
- Stable disease after the first cycle ([3]; 30 mg BIW cohort): three of six
- Disease control (CR + CRu + PR + SD) ([3]; 30 mg BIW cohort, six patients): 66.7%
- ORR ([3]; 30 mg BIW cohort, six patients): 16.7%
- Objective response ([3]; 40 mg BIW cohort): five of seven
- Partial responders with adult T-cell leukemia-lymphoma ([3]; 40 mg BIW cohort): three
- Disease control (CR + CRu + PR + SD) [3, 5]: 100%
- ORR [3, 5]: 71.4%
- Best overall response: PR ([3]; ATL, 30 mg BIW, 1 patient): 0 (0) n (%)
- Best overall response: SD ([3]; ATL, 30 mg BIW, 1 patient): 1 (100) n (%)
- Disease control (CR, PR or SD) ([3]; ATL, 30 mg BIW, 1 patient): 1 (100) n (%)
- Objective response (CR or PR) ([3]; ATL, 30 mg BIW, 1 patient): 0 (0.0) n (%)
- Best overall response: PR ([3]; ATL, 40 mg BIW, 4 patients): 3 (75.0) n (%)
- Best overall response: SD ([3]; ATL, 40 mg BIW, 4 patients): 1 (25.0) n (%)
- Disease control (CR, PR or SD) ([3]; ATL, 40 mg BIW, 4 patients): 4 (100) n (%)
- Objective response (CR or PR) ([3]; ATL, 40 mg BIW, 4 patients): 3 (75.0) n (%)
- Objective response ([3]; NHL other than ATL, 30 mg BIW cohort): 20%
- Best overall response: CR [3, 6]: 0 (0) n (%)
- Best overall response: CRu [3, 6]: 1 (20.0) n (%)
- Best overall response: PD [3, 6]: 2 (40.0) n (%)
- Best overall response: SD [3, 6]: 2 (40.0) n (%)
- Disease control (CR, CRu, PR or SD) [3, 6]: 3 (60.0) n (%)
- Objective response (CR, CRu or PR) [3, 6]: 1 (20.0) n (%)
- Objective response ([3]; NHL other than ATL, 40 mg BIW cohort): 66.7%
- Best overall response: CR [3, 7]: 1 (33.3) n (%)
- Best overall response: CRu [3, 7]: 1 (33.3) n (%)
- Best overall response: PD [3, 7]: 0 (0) n (%)
- Best overall response: SD [3, 7]: 1 (33.3) n (%)
- Disease control (CR, CRu, PR or SD) [3, 7]: 3 (100) n (%)
- Objective response (CR, CRu or PR) [3, 7]: 2 (66.7) n (%)
- Responses in patients with ATL ([3]; both cohorts): three out of five
- Absolute QTcF >450 ms ([4]; 30 mg BIW cohort): three
- QTcF increase of >30 ms from baseline ([4]; 40 mg BIW cohort): three
- Absolute QTcF prolonged to >500 ms ([4]; both cohorts): none
- QTcF increase >60 ms from baseline ([4]; both cohorts): none
